Source: ChEMBL document CHEMBL1155468, “Syntheses and evaluation of anticonvulsant profile and teratogenicity of novel amide derivatives of branched aliphatic carboxylic acids with 4-aminobenzensulfonamide” (J Med Chem, 2010)
Activity calls are given as the source filed them. No cut-off for these calls is given here.

Columns and labels:
Mus musculus [1] = assay: Anticonvulsant activity in CF1 albino mouse assessed as inhibition of maximal electroshock-induced seizures at 300 mg/kg, ip after 0.5 hrs; type: functional, organism-based; set-up: dose 300 mg/kg
Outline: (§1)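 Test compounds suspended in 0.5% methylcellulose and given ip to adult male CF no. 1 albino mice (18-25 g) at 0.01 mL/g body weight before maximal electroshock challenge.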

Mus musculus [2] = assay: Teratogenic effect in SWV mouse assessed as fetuses with neural tube deffects at 282 mg/kg, ip administered on morning of day 8 of gestation; type: toxicity, organism-based; set-up: dose 282 mg/kg, route intraperitoneal; details: in vivo
Outline: (§2)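 Two-month-old nulligravid SWV females were mated overnight and checked for vaginal plugs the next morning; gestation onset was set at 10 p.m. the previous night. On gestation day 8.5, each dam received a single ip injection (0.55-2.7 mmol/kg range) or vehicle (25% aqueous Cremophor EL) at 10 μL/g body weight. Litters were scored for implants, resorptions, live and dead fetuses, and fetuses with neural tube defects.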

Mus musculus [3] = assay: Anticonvulsant activity in CF1 albino mouse assessed as inhibition of maximal electroshock-induced seizures at 30 mg/kg, ip after 0.5 hrs; type: functional, organism-based; set-up: dose 30 mg/kg; outline: as §1
Mus musculus [4] = assay: Teratogenic effect in SWV mouse assessed as resorptions at 141 mg/kg, ip administered on morning of day 8 of gestation; type: toxicity, organism-based; set-up: dose 141 mg/kg, route intraperitoneal; details: in vivo
Outline: (§3)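 SWV inbred mice: two-month-old nulligravid females mated overnight with males and checked for vaginal plugs next morning; gestation onset taken as 10 p.m. the previous night. On gestation day 8.5 each dam got one ip injection, 0.55–2.7 mmol/kg, in 25% aqueous Cremophor EL (vehicle controls dosed alike), 10 μL/g body weight. Litters and implants tallied; resorptions and live fetuses reported as counts with percentages.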

Mus musculus [5] = assay: Neurotoxicity in CF1 albino mouse assessed as motor impairment at 30 mg/kg, ip after 0.5 hrs; type: toxicity, organism-based; set-up: dose 30 mg/kg, route intraperitoneal; details: in vivo
Mus musculus [6] = assay: Anticonvulsant activity in CF1 albino mouse assessed as inhibition of subcutaneous pentylenetetrazole-induced seizures at 300 mg/kg, ip after 0.5 hrs; type: functional, organism-based; set-up: dose 300 mg/kg
Outline: (§4)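 Adult male CF no. 1 albino mice (18-25 g) dosed ip with compound suspended in 0.5% methylcellulose (0.01 mL/g). Convulsant: pentylenetetrazol dissolved in 0.9% saline as a 0.85% solution for mice, given subcutaneously.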

Rattus norvegicus [7] = assay: Anticonvulsant activity in Sprague-Dawley rat assessed as inhibition of maximal electroshock-induced seizures at 30 mg/kg, po after 4 hrs
Mus musculus [8] = assay: Neurotoxicity in CF1 albino mouse assessed as motor impairment at 100 mg/kg, ip after 4 hrs; type: toxicity, organism-based; set-up: dose 100 mg/kg, route intraperitoneal; details: in vivo
Mus musculus [9] = assay: Teratogenic effect in SWV mouse assessed as fetuses with neural tube deffects at 141 mg/kg, ip administered on morning of day 8 of gestation; type: toxicity, organism-based; set-up: dose 141 mg/kg, route intraperitoneal; details: in vivo; outline: as §2
Rattus norvegicus [10] = assay: Anticonvulsant activity in Sprague-Dawley rat assessed as inhibition of maximal electroshock-induced seizures at 30 mg/kg, po after 30 mins
Mus musculus [11] = assay: Teratogenic effect in SWV mouse assessed as live fetuses at 282 mg/kg, ip administered on morning of day 8 of gestation; type: toxicity, organism-based; set-up: dose 282 mg/kg, route intraperitoneal; details: in vivo; outline: as §2
Mus musculus [12] = assay: Anticonvulsant activity in CF1 albino mouse assessed as inhibition of maximal electroshock-induced seizures at 300 mg/kg, ip after 4 hrs; type: functional, organism-based; set-up: dose 300 mg/kg; outline: as §1
Rattus norvegicus [13] = assay: Anticonvulsant activity in Sprague-Dawley rat assessed as inhibition of maximal electroshock-induced seizures at 30 mg/kg, po after 15 mins
Mus musculus [14] = assay: Teratogenic effect in SWV mouse assessed as live fetuses at 141 mg/kg, ip administered on morning of day 8 of gestation; type: toxicity, organism-based; set-up: dose 141 mg/kg, route intraperitoneal; details: in vivo; outline: as §2
Mus musculus [15] = assay: Neurotoxicity in CF1 albino mouse assessed as motor impairment at 30 mg/kg, ip after 4 hrs; type: toxicity, organism-based; set-up: dose 30 mg/kg, route intraperitoneal; details: in vivo
Mus musculus [16] = assay: Neurotoxicity in CF1 albino mouse assessed as motor impairment at 300 mg/kg, ip after 4 hrs; type: toxicity, organism-based; set-up: dose 300 mg/kg, route intraperitoneal; details: in vivo
Mus musculus [17] = assay: Teratogenic effect in SWV mouse assessed as resorptions at 282 mg/kg, ip administered on morning of day 8 of gestation; type: toxicity, organism-based; set-up: dose 282 mg/kg, route intraperitoneal; details: in vivo; outline: as §3
Mus musculus [18] = assay: Anticonvulsant activity in CF1 albino mouse assessed as inhibition of subcutaneous pentylenetetrazole-induced seizures at 100 mg/kg, ip after 4 hrs; type: functional, organism-based; set-up: dose 100 mg/kg; outline: as §4
Mus musculus [19] = assay: Anticonvulsant activity in CF1 albino mouse assessed as inhibition of subcutaneous pentylenetetrazole-induced seizures at 30 mg/kg, ip after 0.5 hrs; type: functional, organism-based; set-up: dose 30 mg/kg; outline: as §4
Mus musculus [20] = assay: Anticonvulsant activity in CF1 albino mouse assessed as inhibition of subcutaneous pentylenetetrazole-induced seizures at 30 mg/kg, ip after 4 hrs; type: functional, organism-based; set-up: dose 30 mg/kg; outline: as §4
Mus musculus [21] = assay: Anticonvulsant activity in CF1 albino mouse assessed as inhibition of subcutaneous pentylenetetrazole-induced seizures at 300 mg/kg, ip after 4 hrs; type: functional, organism-based; set-up: dose 300 mg/kg; outline: as §4
Rattus norvegicus [22] = assay: Anticonvulsant activity in po dosed rat assessed as inhibition of maximal electroshock-induced seizures
Mus musculus [23] = assay: Anticonvulsant activity in CF1 albino mouse assessed as inhibition of maximal electroshock-induced seizures at 30 mg/kg, ip after 4 hrs; type: functional, organism-based; set-up: dose 30 mg/kg; outline: as §1
Mus musculus [24] = assay: Anticonvulsant activity in CF1 albino mouse assessed as inhibition of subcutaneous pentylenetetrazole-induced seizures at 100 mg/kg, ip after 0.5 hrs; type: functional, organism-based; set-up: dose 100 mg/kg; outline: as §4
Mus musculus [25] = assay: Teratogenic effect in SWV mouse assessed as resorptions at 325 mg/kg, ip administered on morning of day 8 of gestation; type: toxicity, organism-based; set-up: dose 325 mg/kg, route intraperitoneal; details: in vivo
Rattus norvegicus [26] = species on record: Rattus norvegicus; assay: Protective index, ratio of TD50 for rat to ED50 for maximal electroshock-induced rat seizure model
Mus musculus [27] = assay: Teratogenic effect in SWV mouse assessed as live fetuses at 325 mg/kg, ip administered on morning of day 8 of gestation; type: toxicity, organism-based; set-up: dose 325 mg/kg, route intraperitoneal; details: in vivo
Mus musculus [28] = assay: Teratogenic effect in SWV mouse assessed as fetuses with neural tube deffects at 164 mg/kg, ip administered on morning of day 8 of gestation; type: toxicity, organism-based; set-up: dose 164 mg/kg, route intraperitoneal; details: in vivo
Mus musculus [29] = assay: Teratogenic effect in SWV mouse assessed as fetuses with neural tube deffects at 325 mg/kg, ip administered on morning of day 8 of gestation; type: toxicity, organism-based; set-up: dose 325 mg/kg, route intraperitoneal; details: in vivo
Mus musculus [30] = assay: Anticonvulsant activity in CF1 albino mouse assessed as inhibition of maximal electroshock-induced seizures at 100 mg/kg, ip after 4 hrs; type: functional, organism-based; set-up: dose 100 mg/kg; outline: as §1
Rattus norvegicus [31] = assay: Anticonvulsant activity in Sprague-Dawley rat assessed as inhibition of maximal electroshock-induced seizures at 30 mg/kg, po after 1 hr
Rattus norvegicus [32] = assay: Neurotoxicity in Sprague-Dawley rat assessed as motor impairment at 30 mg/kg, po after 0.25 to 4 hrs; details: in vivo
Mus musculus [33] = assay: Neurotoxicity in CF1 albino mouse assessed as motor impairment at 100 mg/kg, ip after 0.5 hrs; type: toxicity, organism-based; set-up: dose 100 mg/kg, route intraperitoneal; details: in vivo
Mus musculus [34] = assay: Teratogenic effect in SWV mouse assessed as live fetuses at 164 mg/kg, ip administered on morning of day 8 of gestation; type: toxicity, organism-based; set-up: dose 164 mg/kg, route intraperitoneal; details: in vivo
Mus musculus [35] = assay: Teratogenic effect in SWV mouse assessed as resorptions at 164 mg/kg, ip administered on morning of day 8 of gestation; type: toxicity, organism-based; set-up: dose 164 mg/kg, route intraperitoneal; details: in vivo
Mus musculus [36] = assay: Anticonvulsant activity in CF1 albino mouse assessed as inhibition of maximal electroshock-induced seizures at 100 mg/kg, ip after 0.5 hrs; type: functional, organism-based; set-up: dose 100 mg/kg; outline: as §1

SMILES | Activity (Mus musculus [1]) | Activity (Mus musculus [3]) | Activity (Mus musculus [5]) | Activity (Rattus norvegicus [7]) | Activity (Mus musculus [8]) | Activity (Rattus norvegicus [10]) | Activity (Mus musculus [12]) | Activity (Rattus norvegicus [13]) | Activity (Mus musculus [15]) | Activity (Mus musculus [18]) | Activity (Mus musculus [19]) | Activity (Mus musculus [20]) | Activity (Mus musculus [21]) | ED50 (Rattus norvegicus [22]) | Activity (Mus musculus [23]) | further results
CC(C)(C)C(=O)Nc1ccc(S(N)(=O)=O)cc1 | Active | inactive | Non-toxic | Active | Non-toxic | inactive | Active | inactive | Non-toxic | inactive | inactive | inactive | inactive | 42.2 mg/kg | inactive | Activity (Mus musculus [2]): 2.7%; Activity (Mus musculus [4]): 7.5%; Activity (Mus musculus [6]): inactive; Activity (Mus musculus [9]): 3.7%; Activity (Mus musculus [11]): 91.1%; Activity (Mus musculus [14]): 93.3%; Activity (Mus musculus [16]): Non-toxic; Activity (Mus musculus [17]): 8.9%; Activity (Mus musculus [24]): inactive
CCCCC(CC)C(=O)Nc1ccc(S(N)(=O)=O)cc1 (stereo unspecified) | Active | inactive | Non-toxic | Active | Non-toxic | inactive | Active | inactive | Non-toxic | inactive | inactive | inactive | inactive | 23.9 mg/kg | inactive | Activity (Mus musculus [25]): 74.2%; Ratio TD50/ED50 (Rattus norvegicus [26]): >21; Activity (Mus musculus [27]): 25.8%; Activity (Mus musculus [28]): 5.2%; Activity (Mus musculus [29]): 14.7%; Activity (Mus musculus [30]): Active; Activity (Rattus norvegicus [31]): Active; Activity (Rattus norvegicus [32]): Non-toxic; Activity (Mus musculus [33]): Non-toxic; Activity (Mus musculus [34]): 80.8%; Activity (Mus musculus [35]): 19.2%; Activity (Mus musculus [36]): Active
